Test [1] deals with T1, Renin (Homo sapiens, UniProt P00797).
T1 sequence (P00797 whole entry): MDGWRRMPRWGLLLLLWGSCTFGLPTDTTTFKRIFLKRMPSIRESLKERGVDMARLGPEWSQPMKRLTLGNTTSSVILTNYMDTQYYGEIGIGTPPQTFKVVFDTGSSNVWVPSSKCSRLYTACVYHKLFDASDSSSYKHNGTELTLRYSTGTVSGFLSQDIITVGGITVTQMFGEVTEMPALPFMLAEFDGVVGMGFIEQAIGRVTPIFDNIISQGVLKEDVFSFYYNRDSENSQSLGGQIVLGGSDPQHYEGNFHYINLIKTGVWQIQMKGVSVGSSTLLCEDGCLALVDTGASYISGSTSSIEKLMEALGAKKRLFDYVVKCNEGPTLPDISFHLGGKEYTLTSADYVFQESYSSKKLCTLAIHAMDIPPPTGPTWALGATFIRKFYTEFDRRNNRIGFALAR
The experiment in a line: Inhibition of purified human kidney renin, fluorometric assay using a synthetic tetradecapeptide renin substrate at 10e-9 M concentration. An outline of the steps: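 Purified human kidney renin with synthetic tetradecapeptide substrate, read fluorometrically for peptidal amino termini, at 37°C in 0.10 M citrate phosphate, pH 7.20. Ki from linear I/V vs. [I] plots, assuming competitive inhibition. Estimated error ±20%.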

Test [2] concerns the target T1, Renin. The experiment in a line: Inhibition of purified human kidney renin, radioimmunoassay using the natural substrate partially pure angiotensinogen at 10e-9 M concentration. An outline of the steps: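 Purified human kidney renin (0.02 ng) with 500 ng partially purified human angiotensinogen (0.08 μM, about 1% pure), 60 min at 37°C in 0.1 M citrate phosphate, pH 7.20. Inhibitor added in 10% methanol or DMF. Quenched by boiling for 1 min.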

The target of another test is Renin (Sus scrofa). Briefly: Inhibition of hog kidney renin at 10e-9 M concentration. To be noted: read-out: I50.
For test [3], the target named is T1, Renin. The experiment in a line: Inhibition of human plasma renin at 10e-9 M concentration. As to conditions: read-out: I50. An outline of the steps:
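Human plasma renin acting on endogenous plasma angiotensinogen at pH 7.4 (phosphate), 37°C. Renin and substrate levels were not measured. 8-Hydroxyquinoline or phenylmethanesulfonyl fluoride served as angiotensinase inhibitor. Angiotensin I was measured by radioimmunoassay. I50 values were generally reproducible within ±30%.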

Test [4] deals with T1, Renin. The experiment in a line: Inhibition of purified human kidney renin, radioimmunoassay using a synthetic tetradecapeptide renin substrate at 10e-9 M concentration.

For orientation: Ki means the equilibrium dissociation constant of an inhibitor or competing ligand from its target. Consider `C=C1c2ccccc2CC(NC(=O)[C@H](CC(C)C)NC(=O)CC(O)C(CC(C)C)NC(=O)[C@H](Cc2c[nH]cn2)NC(=O)[C@H](Cc2ccccc2)NC(=O)OC(C)(C)C)c2ccccc21` (stereo not given in full), for which the inhibitory constant (Ki) at Renin [1] was 120 nM; on Renin [2] it was 320 nM; at Renin [4], 520 nM. Also, the IC50 at Renin (Sus scrofa) was found to be 5.8 nM; at Renin [3] it was 569 nM.

As for `CC(C)CC(NC(=O)[C@H](Cc1c[nH]cn1)NC(=O)[C@H](Cc1ccccc1)NC(=O)OC(C)(C)C)C(O)CC(=O)N[C@@H](CC(C)C)C(=O)NC1CCN(Cc2ccccc2)CC1` (stereo not given in full), the inhibition constant Ki was 0.064 nM at Renin [1], 97 nM at Renin [2] and 0.04 nM on Renin [4]. In addition, the IC50 on Renin (Sus scrofa) came to 280 nM; at Renin [3] it was 127 nM.

Turning to `CC(C)CC(NC(=O)[C@H](Cc1cnc[nH]1)NC(=O)[C@H](Cc1ccccc1)NC(=O)OC(C)(C)C)C(O)CC(=O)N[C@@H](CC(C)C)C(=O)NC(C)c1ccccc1` (single isomer, unassigned; (+)), the Ki at Renin [1] was determined as 19 nM; at Renin [2], 100 nM; on Renin [4], 6 nM. Besides, the IC50 on Renin (Sus scrofa) turned out to be 14 nM; at Renin [3], 49 nM.

Take `CC(C)CC(NC(=O)[C@H](Cc1c[nH]cn1)NC(=O)[C@H](Cc1ccccc1)NC(=O)OC(C)(C)C)C(O)CC(=O)N[C@@H](CC(C)C)C(=O)NC(C)C(O)c1ccccc1` (stereo not given in full): the inhibition constant Ki at Renin [1] was found to be 67 nM; on Renin [2], 220 nM; at Renin [4], 36 nM. Besides, the figures for the IC50 at Renin (Sus scrofa) and at Renin [3] were 480 nM and 178 nM, respectively.

(Values after ChEMBL document CHEMBL1123620, “Renin inhibitors. Statine-containing tetrapeptides with varied hydrophobic carboxy termini” (J Med Chem, 1987).)
